# Active and inactive are the calls of the source.
# Columns and labels:
# Mus musculus [1] = assay: Evaluated for toxicity by using rotarod test at in mice 30 min; +++ = Activity at 100 mg/kg,*-Loss of righting reflex at less than 300 mg/kg; format: organism-based; details: in vivo, 0.5 h
# Method in brief: (§1)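 Neurotoxicity in male Carworth Farms number-one mice dosed ip in 30% PEG 400 at 30, 100, 300 and sometimes 600 mg/kg, tested 30 min or 4 h later. Mice placed on a 1-in. knurled rod rotating at 6 rpm; toxicity means failure to stay on the rod for 1 min. Scored by the lowest toxic dose; footnotes record loss of righting reflex or lethality.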
# Mus musculus [2] = assay: Anticonvulsant activity against scMet (subcutaneous metrazole) induced seizure in mice at 30 min; ++ = Activity at 300 mg/kg.; format: functional, organism-based; set-up: dose 300 mg/kg
# Mus musculus [3] = assay: Evaluated for toxicity by using rotarod test in mice at 4 hr; ++ = Activity at 300 mg/kg.; format: organism-based; set-up: dose 300 mg/kg; details: in vivo; method in brief: as §1
# Mus musculus [4] = assay: Anticonvulsant activity against MES (maximal electroshock) induced seizure in mice at 4 hr; ++ = Activity at 300 mg/kg.; format: functional, organism-based; set-up: dose 300 mg/kg
# Method in brief: (§2)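 Male Carworth Farms number-one mice received the compound ip in 30% polyethylene glycol 400. Doses were 30, 100 and 300 mg/kg, with 600 mg/kg in some cases. Maximal electroshock seizure protection was scored at 30 min and 4 h after dosing. Activity is coded by the lowest effective dose.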
# Mus musculus [5] = species on record: Mus musculus; assay: Evaluation of inhibitory activity against scMet induced convulsions in mice; NA = No activity.; format: functional, organism-based
# Mus musculus [6] = species on record: Mus musculus; assay: (§3) Evaluation of neurologic deficit by rotarod procedure in mice; format: functional
# Method in brief: (§4)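 Male Carworth Farms number-one mice were dosed ip (30% PEG 400 vehicle) and placed on a 1-in. knurled plastic rod rotating at 6 rpm. Neurotoxicity meant failure to stay on the rod for 1 min. TD50 was determined graphically.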
# Mus musculus [7] = assay: Anticonvulsant activity against scMet (subcutaneous metrazole) induced seizure in mice at 4 hr; ++ = Activity at 300 mg/kg.; format: functional, organism-based; set-up: dose 300 mg/kg
# [8] = Protective index (PI) which is defined as the ratio of TD50 to the ED50 (MES).; format: functional
# Method in brief: (§5)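 Both values come from ip dosing in 30% PEG 400 to male Carworth Farms number-one mice and were derived by the graphical method.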
# Mus musculus [9] = assay: Anticonvulsant activity against MES (maximal electroshock) induced seizure in mice at 30 min; +++ = Activity at 100 mg/kg.; format: functional, organism-based; set-up: dose 100 mg/kg; method in brief: as §2
# Mus musculus [10] = assay: Anticonvulsant activity against scMet (subcutaneous metrazole) induced seizure in mice at 30 min; +++ indicates activity at 100 mg/kg.; format: functional, organism-based; set-up: dose 100 mg/kg
# Mus musculus [11] = assay: Anticonvulsant activity against scMet (subcutaneous metrazole) induced seizure in mice at 4 hr; ++ indicates activity at 300 mg/kg.; format: functional, organism-based; set-up: dose 300 mg/kg
# [12] = Protective index (PI) which is defined as the ratio of TD50 to the ED50 (ScMet).; format: functional; method in brief: as §5
# Mus musculus [13] = assay: Evaluated for toxicity by using rotarod test at in mice 30 min; ++ indicates activity at 300 mg/kg.; format: organism-based; set-up: dose 300 mg/kg; details: in vivo, 0.5 h; method in brief: as §1
# Mus musculus [14] = assay: Evaluated for toxicity by using rotarod test in mice at 4 hr; ++ indicates activity at 300 mg/kg.; format: organism-based; set-up: dose 300 mg/kg; details: in vivo; method in brief: as §1
# Mus musculus [15] = assay: Anticonvulsant activity against MES (maximal electroshock) induced seizure in mice at 4 hr; +++ indicates activity at 100 mg/kg.; format: functional, organism-based; set-up: dose 100 mg/kg; method in brief: as §2
# Mus musculus [16] = assay: Evaluated for toxicity by using rotarod test in mice at 4 hr; + = Activity at 600 mg/kg.; format: organism-based; set-up: dose 600 mg/kg; details: in vivo; method in brief: as §1
# Mus musculus [17] = assay: Evaluated for toxicity by using rotarod test in mice at 30 min; + = Activity at 600 mg/kg.; format: organism-based; set-up: dose 600 mg/kg; details: in vivo, 0.5 h; method in brief: as §1
# Mus musculus [18] = assay: Anticonvulsant activity against scMet (subcutaneous metrazole) induced seizure in mice at 30 min; + = Activity at 600 mg/kg.; format: functional, organism-based; set-up: dose 600 mg/kg
# Mus musculus [19] = assay: Anticonvulsant activity against scMet (subcutaneous metrazole) induced seizure in mice at 4 hr; + = Activity at 600 mg/kg.; format: functional, organism-based; set-up: dose 600 mg/kg
# Mus musculus [20] = assay: Anticonvulsant activity against scMet (subcutaneous metrazole) induced seizure in mice at 30 min; +++ = Indicates activity at 100 mg/kg.; format: functional, organism-based; set-up: dose 100 mg/kg
# Mus musculus [21] = assay: Evaluated for toxicity by using rotarod test in mice at 4 hr; f = No activity at 100 mg/kg.; format: organism-based; set-up: dose 100 mg/kg; details: in vivo; method in brief: as §1
# Mus musculus [22] = assay: Evaluated for toxicity by using rotarod test at in mice 30 min; +++ = Indicates activity at 100 mg/kg.; format: organism-based; set-up: dose 100 mg/kg; details: in vivo, 0.5 h; method in brief: as §1
# [23] = as §3; format: ADME, organism-based; details: mouse, in vivo; method in brief: as §4
# Mus musculus [24] = assay: Anticonvulsant activity against MES (maximal electroshock) induced seizure in mice at 4 hr; f = No activity at 100 mg/kg.; format: functional, organism-based; set-up: dose 100 mg/kg; method in brief: as §2
# Mus musculus [25] = assay: Anticonvulsant activity against scMet (subcutaneous metrazole) induced seizure in mice at 4 hr; f = No activity at 100 mg/kg.; format: functional, organism-based; set-up: dose 100 mg/kg
# Mus musculus [26] = assay: Evaluated for toxicity by using rotarod test at in mice 30 min; + = Activity at 600 mg/kg.; format: organism-based; set-up: dose 600 mg/kg; details: in vivo, 0.5 h; method in brief: as §1
# Mus musculus [27] = assay: Anticonvulsant activity against MES (maximal electroshock) induced seizure in mice at 30 min; ++ = Activity at 300 mg/kg.; format: functional, organism-based; set-up: dose 300 mg/kg; method in brief: as §2
# Mus musculus [28] = assay: Anticonvulsant activity against scMet (subcutaneous metrazole) induced seizure at dose 300 mg/kg in mice at 30 min; ++ = Activity at 300 mg/kg.; format: functional, organism-based
# Mus musculus [29] = assay: Evaluated for toxicity by using rotarod test at dose 600 mg/kg in mice 30 min; - = No activity at 600 mg/kg.; format: organism-based; details: in vivo, 0.5 h; method in brief: as §1
# Mus musculus [30] = assay: Anticonvulsant activity against MES (maximal electroshock) induced seizure at dose 600 mg/kg in mice at 4 hr; - = No activity at 600 mg/kg.; format: functional, organism-based; method in brief: as §2
# Mus musculus [31] = assay: Anticonvulsant activity against MES (maximal electroshock) induced seizure at dose 600 mg/kg in mice at 30 min; - = No activity at 600 mg/kg.; format: functional, organism-based; method in brief: as §2
# Mus musculus [32] = assay: Anticonvulsant activity against scMet (subcutaneous metrazole) induced seizure at dose 600 mg/kg in mice at 4 hr; - = No activity at 600 mg/kg.; format: functional, organism-based
# Mus musculus [33] = assay: Evaluated for toxicity by using rotarod test in mice at 4 hr; - = No activity at 600 mg/kg.; format: organism-based; set-up: dose 600 mg/kg; details: in vivo; method in brief: as §1
# Mus musculus [34] = assay: Anticonvulsant activity against scMet (subcutaneous metrazole) induced seizure in mice at 4 hr; f = No activity at 100 mg/kg; format: functional, organism-based; set-up: dose 100 mg/kg
# Mus musculus [35] = assay: Evaluated for toxicity by using rotarod test in mice at 4 hr; f = No activity at 100 mg/kg; format: organism-based; set-up: dose 100 mg/kg; details: in vivo; method in brief: as §1
# Mus musculus [36] = assay: Anticonvulsant activity against scMet (subcutaneous metrazole) induced seizure in mice at 30 min; f = No activity at 100 mg/kg; format: functional, organism-based; set-up: dose 100 mg/kg
# Mus musculus [37] = assay: Anticonvulsant activity against MES (maximal electroshock) induced seizure in mice at 4 hr; f = No activity at 100 mg/kg; format: functional, organism-based; set-up: dose 100 mg/kg; method in brief: as §2
# Mus musculus [38] = assay: Evaluated for toxicity by using rotarod test at in mice 30 min; +++ = activity at 100 mg/kg *-LD50 less than 300 mg/kg; format: organism-based; details: in vivo, 0.5 h; method in brief: as §1
# Mus musculus [39] = assay: Anticonvulsant activity against MES (maximal electroshock) induced seizure in mice at 30 min; +++ = activity at 100 mg/kg; format: functional, organism-based; set-up: dose 100 mg/kg; method in brief: as §2
smiles,measurement,setting,value
CCCN(CCC)C(=O)c1ccc(N)cc1,Toxicity,Mus musculus [1],"Activity at 100 mg/kg,*-Loss of righting reflex at < 300 mg/kg"
same,Activity,Mus musculus [2],Activity at 100 mg/kg
same,Toxicity,Mus musculus [3],"Activity at 100 mg/kg,*-Loss of righting reflex at < 300 mg/kg"
same,Activity,Mus musculus [4],Activity at 100 mg/kg
same,ED50,Mus musculus [5],inactive
same,TD50,Mus musculus [6],116 mg/kg
same,Activity,Mus musculus [7],Activity at 100 mg/kg
same,PI,[8],1.9
same,Activity,Mus musculus [9],Activity at 100 mg/kg
CC(NC(=O)c1ccc(N)cc1)c1ccccc1 (stereo not given),Activity,Mus musculus [10],activity at 100 mg/kg
same,Activity,Mus musculus [11],activity at 100 mg/kg
same,PI,[12],4.1
same,Toxicity,Mus musculus [13],activity at 300 mg/kg
same,TD50,Mus musculus [6],171 mg/kg
same,PI,[8],9.5
same,Toxicity,Mus musculus [14],activity at 300 mg/kg
same,Activity,Mus musculus [15],activity at 100 mg/kg
CCNC(=O)c1ccc(N)cc1,Toxicity,Mus musculus [16],Activity at 600 mg/kg
same,Toxicity,Mus musculus [17],Activity at 600 mg/kg
same,Activity,Mus musculus [4],Activity at 100 mg/kg
same,Activity,Mus musculus [18],Activity at 100 mg/kg
same,Activity,Mus musculus [9],Activity at 100 mg/kg
same,Activity,Mus musculus [19],Activity at 100 mg/kg
CCCCCNC(=O)c1ccc(N)cc1,Activity,Mus musculus [20],Activity at 100 mg/kg
same,Toxicity,Mus musculus [21],No activity
same,PI,[12],1.2
same,Toxicity,Mus musculus [22],activity at 100 mg/kg
same,TD50,[23],68.5 mg/kg
same,Activity,Mus musculus [24],No activity
same,PI,[8],1.6
same,Activity,Mus musculus [9],Activity at 100 mg/kg
same,Activity,Mus musculus [25],No activity
Nc1ccc(C(=O)NCCc2ccccc2)cc1,Toxicity,Mus musculus [16],Activity at 600 mg/kg
same,Activity,Mus musculus [2],Activity at 300 mg/kg
same,Activity,Mus musculus [4],Activity at 300 mg/kg
same,Activity,Mus musculus [19],Activity at 300 mg/kg
same,Toxicity,Mus musculus [26],Activity at 600 mg/kg
same,Activity,Mus musculus [27],Activity at 300 mg/kg
NC(=O)c1ccc(N)cc1,Activity,Mus musculus [28],Activity at 300 mg/kg
same,Toxicity,Mus musculus [29],Not toxic
same,Activity,Mus musculus [30],Not toxic
same,Activity,Mus musculus [31],Not toxic
same,Activity,Mus musculus [32],Not toxic
same,Toxicity,Mus musculus [33],Not toxic
CCCCCCNC(=O)c1ccc(N)cc1,Activity,Mus musculus [34],No activity
same,Toxicity,Mus musculus [35],No activity
same,Activity,Mus musculus [36],No activity
same,Activity,Mus musculus [37],No activity
same,Toxicity,Mus musculus [38],activity at 100 mg/kg *-LD50 < 300 mg/kg
same,Activity,Mus musculus [39],activity at 100 mg/kg
